RAD54 inh – inhibitors of human RAD54 branch migration, primary screen, biochemical, fluorescence, single point. RAD54 Holliday junction branch migration, FAM/BHQ fluorescence. DNA repair and recombination protein RAD54-like (Homo sapiens), Q92698. actives 0.14% (n = 360,000). inhibition, % at 10.4 µM;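 active = mean normalized replicate activity at least 40 and at least half of replicates scoring 40 or more; inconclusive = only one of the two criteria met; inactive = mean below 40 and under half of replicates reaching 40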;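 note: 0% = median of neutral control wells and 100% = median of positive control wells; inhibitors cause a drop in the FAM fluorescence signal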
Xi reactivation – activators of inactive X chromosome reactivation, primary screen, imaging, XiGFP fibroblasts, GFP high-content imaging, set 2 | activation, % at 7.58 µM | actives 0.055% (n = 360,000) | AID 743238, 2013 | XiGFP mouse fibroblasts, % GFP-positive cells imaging, 3 d; cells co-treated with 5-aza-dC sensitizer; scaled so ellipticine positive control = 100%;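 active = mean normalized replicate activation at least 10% and every replicate at or above 10%; inconclusive = only one of the two criteria met; inactive = mean below 10% and not all replicates reach 10%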;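 note: 0% = median of on-plate neutral control wells and 100% = ellipticine 6 µM median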
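Material: XiGFP fibroblasts, SV40-immortalized. Buffer or medium: DMEM plus 5-aza-dC sensitizer. Compound: single concentration per compound, delivered by pin transfer. Times: 3 days compound exposure. Controls: ellipticine 6 µM.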
E-selectin induc – E-selectin induction in HUVECs, primary screen, imaging, HUVEC, immunofluorescence imaging, single point; normalized: neutral wells 0, TNF-alpha wells 100; actives 0.37% (n = 260,000); activation, % at 7.58 µM;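 active = mean E-selectin-positive cell signal at least 10% of the positive control, reached in at least 60% of replicates, without over 20% cell loss; inconclusive = no rule given, readout overlaps actives, possibly toxicity-flagged; inactive = the rest, including those meeting only one limit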
Target sequence (P16581 whole entry, looked up): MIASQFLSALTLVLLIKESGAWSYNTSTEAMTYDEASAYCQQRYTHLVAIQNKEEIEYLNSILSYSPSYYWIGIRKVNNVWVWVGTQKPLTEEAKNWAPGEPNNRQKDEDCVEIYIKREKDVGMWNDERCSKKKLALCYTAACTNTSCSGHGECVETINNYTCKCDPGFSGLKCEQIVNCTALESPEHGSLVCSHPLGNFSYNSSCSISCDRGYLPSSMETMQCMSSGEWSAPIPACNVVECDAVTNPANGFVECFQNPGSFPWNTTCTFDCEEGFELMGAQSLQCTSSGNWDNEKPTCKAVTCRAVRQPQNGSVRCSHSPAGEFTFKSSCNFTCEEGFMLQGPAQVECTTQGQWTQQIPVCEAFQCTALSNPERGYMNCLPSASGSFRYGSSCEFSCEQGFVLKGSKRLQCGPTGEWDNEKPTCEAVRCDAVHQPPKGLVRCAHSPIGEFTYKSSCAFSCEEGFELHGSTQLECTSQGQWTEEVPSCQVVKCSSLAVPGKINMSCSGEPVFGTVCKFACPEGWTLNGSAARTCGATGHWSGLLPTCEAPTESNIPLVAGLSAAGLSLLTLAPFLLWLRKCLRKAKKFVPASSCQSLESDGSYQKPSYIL
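Assay system: HUVEC, human umbilical vein endothelial cells / Amount: 3,000 HUVEC/well / Controls: TNF-alpha positive control, DMSO neutral control / Compound dosing: single concentration / Medium: EGM-2 over gelatin coat / Evaluation: percent E-selectin-positive cells / Signal: immunofluorescence imaging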
RAD52 anneal inh – RAD52 DNA annealing inhibitors, primary screen, biochemical, FRET, single point, set 2 | DNA repair protein RAD52 homolog (Homo sapiens), P43351 | recombinant RAD52 DNA annealing, FRET fluorescence | inhibition, % at 18.7 µM | actives 0.46% (n = 360,000) | AID 651710, 2012;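 active = every replicate showing at least 50% inhibition; inconclusive = mean inhibition at least 50% but not in every replicate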
rRNA inh HTS – reduced GFP signal of wild-type E. coli, primary screen, bacterial rRNA inhibitor project, GFP/RFP fluorescence, OD600, single point | GFP signal change (wild-type ribosome), % (test concentration not listed) | E. coli WT GFP vs humanized-ribosome RFP mutants, 24 h; active compounds read low; DMSO median 0, no signal -100 | actives 1.6% (n = 350,000);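 active = significant combined selectivity score with lowered wild-type GFP, culture density cut under 30%, mutant RFP and density less affected; inactive = any of these conditions unmet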
PglD inh – C. jejuni PglD acetyltransferase inhibitors, primary screen, biochemical, DTNB colorimetric, single point; UDP-N-acetylbacillosamine N-acetyltransferase PglD (Campylobacter jejuni); purified PglD enzyme, DTNB colorimetric CoA detection; inhibition, % at 12.5 µM; actives 0.098% (n = 360,000); in the data active = inhibition above about 16%, passing the limit was not always enough; inconclusive = no clear call, values can overlap the other calls
DNA binder FP – DNA-binding compounds via dye displacement, dose response, artefact control for RAD52 inhibitor project, biochemical, fluorescence polarization, cherry-pick; AC50, µM; Salmon sperm DNA/acridine orange FP displacement; AID 652128, 2013; actives 8% (n = 1,000); shares compounds with RAD52 anneal inh;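 active = fitted half-maximal concentration for signal loss at or below twice the highest dose tested, in every separate run, actives reach about 64 µM in these data; inconclusive = runs disagree, or flat partial signal loss, or poor fit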
* hit, by the source's call; i = inactive; ? = inconclusive; . = no result given. An excerpt weighted towards active compounds, which were near 2% of everything screened.

SMILES	RAD54 inh	Xi reactivation	E-selectin induc	RAD52 anneal inh	rRNA inh HTS	PglD inh	DNA binder FP
CN(C)CCCNc1cc(O)c2ncccc2c1	-1	0	0	70*	80	-7	i
COC(=O)c1ccc(COc2ccc(Cl)cc2)o1	2	0	.	-7	-7	0	.
C[C@@H]1CCCCO[C@@H](CN(C)C)[C@@H](C)CN([C@H](C)CO)C(=O)c2cc(NC(=O)NC3CCCCC3)ccc2O1	7	0	0	-8	4	1	.
C[C@@H]1CN([C@H](C)CO)C(=O)c2cc(NC(=O)Nc3ccc4c(c3)OCO4)ccc2O[C@@H]1CN(C)S(=O)(=O)c1cn(C)cn1	7	1	-2	-2	-1	0	.
CCCCCCCOC(=O)C[N+](C)(C)CCOC1CC2CCC1(C)C2(C)C (stereo unspecified)	.	0	.	85*	-59	.	i
COc1ccc(OC)c(C(=O)COC(=O)c2cc(C)oc2C)c1	7	.	.	.	.	-1	.
C[C@H](O)C#Cc1cnc2c(c1)C(=O)N([C@@H](C)CO)C[C@H](C)[C@@H](CN(C)Cc1ccc(-c3ccccc3)cc1)O2	-4	-1	0	21	3	2	.
Cc1cc2cc(CNC(=O)NC3CCCCC3)ccc2n1C	11	0	0	66*	-4	-4	i
O=C(COC(=O)c1ccccc1NCCO)NCCC1=CCCCC1	-1	0	0	-13	-7	-1	.
CC(C)N1CCc2c(sc(NC(=O)c3cc4cc([N+](=O)[O-])ccc4s3)c2C(N)=O)C1	23	65*	0	56*	-13	-8	i
CCCNC(=O)N1CC2(C1)[C@H](c1ccccc1)[C@H](CO)N2Cc1cccc(Cl)c1	.	0	0	-3	-6	.	.
Cc1noc(C)c1NC(=O)Nc1ccc2c(c1)C(=O)N([C@H](C)CO)C[C@@H](C)[C@@H](CN(C)Cc1ccc(C(F)(F)F)cc1)O2	-7	1	.	-1	-4	4	.
C[C@@H]1CCCCO[C@H](CN(C)C(=O)Nc2cccc3ccccc23)[C@@H](C)CN([C@H](C)CO)C(=O)c2cc(NC(=O)CCC(F)(F)F)ccc2O1	0	0	0	.	3	-1	.
COc1ccc(C#Cc2ccc([C@H]3[C@H](CO)N4CCCCN(S(=O)(=O)c5cn(C)cn5)C[C@@H]34)cc2)cc1	-33	0	0	-13	-16	0	.
CCN1CCN(c2cc(C)c3cc(NC(=S)NCCCOC)ccc3n2)CC1	21	0	0	61*	-1	6	i
Cc1cc2nc(N=C(N)N)nc(C)c2cc1C	?	0	2	84*	8	0	i
C[C@]12CC[C@H](O)CC1=CCC1C2CC[C@@]2(C)C1CC[C@@H]2NC(=O)[C@@H](N)Cc1cnc[nH]1 (stereo partly specified)	-9	0	0	80*	3	3	i
C[C@@H]1CCCCO[C@@H](CN(C)CC2CC2)[C@@H](C)CN([C@H](C)CO)C(=O)c2cc(NC(=O)c3ccncc3)ccc2O1	-1	0	0	12	6	-1	.
c1cncc(Nc2c3ccccc3nc3ccccc23)c1	78*	0	.	59*	-4	-4	i
O=C(c1ccc(Cn2c(=S)[nH]c3ccc(N4CCOCC4)cc3c2=O)cc1)N1CCC(N2CCCCC2)CC1	.	0	0	87*	14	.	i
CN[C@H]1C[C@H]2c3[nH]c4ccc(-c5cccc(C)c5)cc4c3CCN2C[C@H]1[C@H](C)O	3	0	0	58*	-57	2	i
O=C(C[n+]1ccc2ccccc2c1)c1ccc2ccc3ccccc3c2c1	.	0	0	90*	10	.	i
O=C(CN1CCOCC1)NNc1c2ccccc2nc2ccccc12	.	0	.	15	-32	.	.
Nc1c(-c2ccccc2)c(CSc2nc3ccccc3[nH]2)nn1-c1cccc(Cl)c1	.	1	0	-28	.	.	.
COc1ccc(NC(=O)Nc2cccc3c2O[C@H](CN(C)S(=O)(=O)c2ccc(C)cc2)[C@H](C)CN([C@H](C)CO)C3=O)cc1	7	-1	-1	-22	-4	1	.
SMILES	RAD54 inh	Xi reactivation	E-selectin induc	RAD52 anneal inh	rRNA inh HTS	PglD inh	DNA binder FP
CC(C)(c1ccccc1)c1ccc(OCCCN2CCNCC2)cc1	.	0	0	57*	-16	.	i
COc1cc2ccccc2cc1C(=O)N(CCN(C)C)c1nc2c(F)cc(F)cc2s1	3	0	.	-3	-17	-1	.
COc1ccc(OC)c(/C=N/NC(=O)c2cc[n+](CC(=O)c3ccccc3)cc2)c1	9	.	.	57*	9	0	i
CCN1CCc2nc(N)sc2C1	.	1	8	69*	5	.	i
CN(C)Cc1c(OC(=O)c2ccc(N)cc2)ccc2ccccc12	-3	0	0	59*	-6	-1	i
CCSCC1COC(c2cccn2Cc2ccc(C)cc2)=N1 (stereo unspecified)	-4	.	.	.	.	4	.
C[C@@H]1CN([C@@H](C)CO)C(=O)Cc2cc(NC(=O)Nc3ccc(F)cc3)ccc2O[C@H]1CN(C)Cc1ccncc1	4	0	-13	25	1	-1	.
CCN(CC)CCCN(Cc1cc2cc3c(cc2[nH]c1=O)OCO3)C(=S)NCCCN(C)C	15	0	2	90*	19	-8	i
O=C1C(CSCc2ccccc2)NC(=S)N1c1ccccc1 (stereo unspecified)	7	0	0	56*	.	-3	i
C1CCCCCC(NCCN2CCNCC2)CCCCC1	.	0	1	64*	-2	.	i
COc1ccc(CNC(=O)C[C@@H]2CC[C@H](NC(=O)c3ccc4c(c3)OCO4)[C@H](CO)O2)cc1	3	0	0	2	1	0	.
CCc1ccc2nc(N=C(N)N)nc(C)c2c1	.	0	-3	51*	-16	.	i
CCN1CCN(CCNC(=O)c2ccc3nc(-c4cccc(C)c4)c(-c4cccc(C)c4)nc3c2)CC1	9	0	3	68*	-57	8	i
CCCCCCSC1=C(C#N)C(=O)NC2(CCCCC2)S1	-4	.	.	.	.	-2	.

High-throughput results deposited in PubChem BioAssay by Broad Institute.
